MC4R barr agon: MC4R agonists recruiting beta-arrestin, primary screen, cell-based, luminescence, agonist arm of biased-ligand search. activation, % at 8.9 µM. 360,000 tested, 0.98% active. U2OS MC4R beta-arrestin complementation; percent of melanotan II response, DMSO zero. Melanocortin receptor 4 (Homo sapiens), P32245. AID 540308, 2011;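 active = activation above a per-plate cutoff, the mean activation of sample wells on that plate plus 3 SD, cut at about 8% in these data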
Target sequence (P32245 whole entry, looked up): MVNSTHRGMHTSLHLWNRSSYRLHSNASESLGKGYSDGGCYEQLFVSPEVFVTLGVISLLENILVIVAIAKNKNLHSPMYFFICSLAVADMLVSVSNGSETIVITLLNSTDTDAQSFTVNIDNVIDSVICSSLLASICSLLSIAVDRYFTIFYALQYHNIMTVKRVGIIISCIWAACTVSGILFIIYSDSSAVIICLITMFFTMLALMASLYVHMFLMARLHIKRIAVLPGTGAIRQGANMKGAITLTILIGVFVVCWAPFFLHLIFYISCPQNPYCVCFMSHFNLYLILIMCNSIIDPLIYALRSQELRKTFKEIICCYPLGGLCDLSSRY
Myeloid diff 2: induction of myeloid progenitor differentiation, primary screen, cell-based, flow cytometry, MLPCN library | ER-HoxA9 myeloid progenitors, lysozyme-GFP differentiation | 360,000 tested, 1% active | calls only at 10 µM;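 active = normalized GFP-positive differentiation at or above the plate's own cutoff, the solvent-only control mean plus 3 SD; inconclusive = no clear call, values can overlap the other calls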;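 also: cells exposed to compound for four days before flow analysis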
Granule exo inh: LAMP-1 surface exposure blockers, TALL-104 cells – cell-based, flow cytometry, MLPCN library, primary screen | 360,000 tested, 0.66% active | TALL-104 LAMP-1 surface exposure; cells stimulated with thapsigargin and PMA | inhibition, % at 10 µM;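 active = inhibition above about 55%, limit read from the data; inconclusive = no clear call, values can overlap the other calls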
EBI2 antag: EBI2 receptor antagonists, beta-arrestin recruitment, primary screen, cell-based, luminescence, 7a,25-OHC stimulation, uHTS; inhibition, % at 5 µM; AID 651636, 2012; 360,000 tested, 0.81% active; 7a,25-OHC stimulated; in the data active = inhibition above about 38%;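 also: enzyme fragment complementation signal reports receptor beta-arrestin coupling in cells; 0% = agonist plus DMSO wells and 100% = wells without agonist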
MC4R antag cAMP: MC4R antagonists of cAMP signaling, primary screen, cell-based, TR-FRET, antagonist arm of biased-ligand search. Melanocortin receptor 4 (Homo sapiens), P32245. MC4R-expressing cells, MTII-stimulated cAMP, LANCE TR-FRET. inhibition, % at 6.5 µM. 360,000 tested, 0.48% active;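 active = inhibition above its plate's cutoff, the mean of tested wells on that plate plus 3 SD, cut at about 29% in these data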;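 also: 0% = Melanotan II alone and 100% = Melanotan II plus saturating MCL0020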
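Material: human MC4R-expressing U2OS cells. Probe or stimulus: Melanotan II challenge. Dosing: 6.5 µM single dose. Times: 30-min compound, 1-h challenge, 1-h detection, room temperature. Technique: TR-FRET with Eu-cAMP and labeled anti-cAMP, 671 nm. Replication: singlicate.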
Myeloid diff: inducers of myeloid progenitor differentiation, confirmation, cell-based, GFP/Mac1 flow cytometry, cherry pick 01; shares compounds with Myeloid diff 2; calls only; 2,300 tested, 2% active; AID 651706, 2012; ER-HoxA9 myeloid progenitors, GFP/Mac1 double-positive flow;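 active = share of green or green-and-red cells above 9 and 9% in run 1 or 4 and 3% in run 2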
GFP autofluor: flagged as fluorescent in myeloid differentiation counter-screen; shares compounds with Myeloid diff 2; ER-HoxA9 myeloid progenitors, no estrogen, GFP autofluorescence flow cytometry; vehicle wells 0%, positive control 100%; fluorescence response, % (test concentration not listed); 2,300 tested, 7.4% active;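 active = over 5% cells positive for green fluorescent reporter, or over 2% positive for both it and APC stain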;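 also: range taken on the double positive population between DMSO and positive control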
* hit, by the source's call; i = inactive; ? = inconclusive; . = no result given; + = active, no number. An excerpt weighted towards active compounds, which were near 3.7% of everything screened.

SMILES | MC4R barr agon | Myeloid diff 2 | Granule exo inh | EBI2 antag | MC4R antag cAMP | Myeloid diff | GFP autofluor
Cc1cccc(N2CCN(C(=O)NCc3ccc(Cl)cc3)CC2)c1 | 7 | i | 1 | 36 | 9 | i | 0
O=C(COC(=O)c1ccc2[nH]c3c(c2c1)CCCC3)Nc1ccccc1Cl | 4 | i | -4 | 0 | 12 | . | .
COc1ccc(C(C)(O)c2nc(-c3ccc(F)cc3OC)cs2)cc1 (centres undefined) | 0 | i | 1 | 17 | -4 | i | 0
Cc1ccc(NS(=O)(=O)c2cccc(C(=O)NNC(=O)c3ccco3)c2)c(C)c1 | 0 | + | 5 | -7 | -9 | i | 0
Cc1nn2c(N3CCOCC3)c3c(nc2c1-c1ccccc1)CCCC3 | 0 | + | 0 | -10 | 16 | i | 2
COc1ccc2c(c1OC)CN1CCc3cc4c(cc3[C@@H]1[C@@H]2O)OCO4 | 1 | + | -2 | -1 | -2 | i | 3
C=CCn1c(C)c(C(C)=O)c(N2CCN(c3ccccc3)CC2)nc1=S | -2 | + | 0 | -8 | -1 | i | 2
CC(C)(C)c1ccc(NC(=O)CC2(C(F)(F)F)OCCO2)cc1 | 1 | i | 3 | -14 | 20 | i | 2
COc1ccc(N(C(=O)C(C)C)S(=O)(=O)c2ccc3ccccc3c2)cc1 | 1 | i | 8 | 0 | 9 | . | .
Cc1ccc(OCC(=O)N2CCCCC2)c(Br)c1 | -2 | i | -4 | 9 | -2 | i | 0
Cc1ccc(NS(=O)(=O)c2ccc3c(c2)n(C)c(=O)n3C)cc1C | -1 | i | 2 | 4 | 7 | . | .
O=C(CSc1nnc2scc(-c3ccccc3)n12)N1CCN(Cc2ccccc2)CC1 | -2 | i | -4 | -4 | 4 | . | .
CCCCNc1c(-c2ccc(OC)c(Sc3ccc(OC)cc3)c2)nc2cnccn12 | 2 | i | 10 | 6 | 18 | . | .
O=C(CCN1C(=O)c2ccccc2S1(=O)=O)Nc1ccc2c(c1)OCCO2 | 2 | i | 8 | -4 | -13 | i | 0
Cc1cccc(NS(=O)(=O)c2ccc(C)c(C(=O)NC3CCN(Cc4ccccc4)CC3)c2)c1 | -4 | + | 3 | -18 | 8 | i | 0
CCOC(=O)c1ccccc1NS(=O)(=O)c1ccccc1F | 1 | + | -2 | -5 | 0 | i | 1
CC1(C(=O)Nc2cccc3c2CCCC3)CCN1C(=O)Cc1ccccc1Cl (centres undefined) | -1 | i | -9 | 3 | 5 | . | .
CN1C[C@@H]2[C@@H]3C(=O)N(C)C(=O)[C@@H]3[C@](Cc3ccccc3)(C1=O)N2C(=O)c1ccc(Cl)cc1 | -1 | i | -7 | -3 | 9 | . | .
CCOC(=O)N1CCN(C(=O)CSCC(=O)Nc2nc(-c3ccc4c(c3)OCO4)cs2)CC1 | -1 | i | -1 | -20 | -2 | . | .
CC(=O)c1ccc(OCC(=O)OCC(=O)N(CC(C)C)c2c(N)n(Cc3ccccc3)c(=O)[nH]c2=O)cc1 | -3 | i | 3 | 7 | 4 | . | .
C=CCNC(=S)N1N=C(c2ccco2)CC1c1ccco1 (centres undefined) | -2 | i | 41 | -5 | 3 | i | 0
CC1(C)CNC(=O)C=C(c2ccccc2)C1 | 0 | + | 3 | -5 | -7 | i | 0
CC1(C)CC(=O)C=C(c2ccc(Oc3ccccc3)cc2)C1 | 0 | i | -3 | -8 | 7 | . | .
COc1cccc(/C=C(/C#N)c2ccc(F)cc2)c1OCc1cccc(C(=O)O)c1 | -1 | i | 0 | -4 | 6 | . | .
CCS(=O)(=O)N1CCC(C(=O)NCc2ccccc2OC)CC1 | -1 | + | 6 | -1 | 28 | i | 0
SMILES | MC4R barr agon | Myeloid diff 2 | Granule exo inh | EBI2 antag | MC4R antag cAMP | Myeloid diff | GFP autofluor
CC(Oc1ccc(Cl)cc1Cl)C(=O)NCCCn1ccnc1 (centres undefined) | 0 | + | 1 | 4 | 13 | i | 0
CCN(CC(=O)NCc1ccc(Cl)cc1)C(=O)CCC(=O)c1ccc(C)cc1 | -4 | i | -6 | 0 | 14 | . | .
COc1ncc(-c2ccc(N3C(c4ccsc4)=Cc4ccc(F)cc4C3CC(=O)c3ccco3)cc2)cn1 (centres undefined) | . | i | -4 | 1 | . | . | .
COc1ccc(C(=O)OCc2cc(C)ccc2C)cc1S(=O)(=O)N1CCCC1 | 0 | + | -1 | 9 | -5 | i | 0
COc1ccccc1-n1c(=S)sc2c(=O)n(Cc3ccco3)c(SC)nc21 | -1 | i | 2 | 21 | 3 | i | 0
O=C1N[C@@H](Cc2ccccc2)COC(=O)[C@@H](Cc2ccc(F)cc2)CC/C=C/C[C@@H]1CC(=O)N(CCO)Cc1ccccc1 | -1 | + | 15 | 6 | 7 | i | 0
O=S(=O)(NCc1ccccc1Br)c1cccs1 | 1 | i | -2 | 4 | -7 | i | 0
Cc1cc(C)nc(-n2ncc3c2CC(c2ccc(F)cc2)CC3=O)n1 (centres undefined) | 3 | i | -1 | 2 | -2 | i | 0
COc1cc(/C=C2/SC(=O)NC2=O)ccc1Oc1ccc([N+](=O)[O-])cc1[N+](=O)[O-] | -2 | + | 4 | -6 | 5 | i | 1
CC1CCN(S(=O)(=O)c2ccc(NC(=O)c3ccncc3)cc2)CC1 | -2 | i | -4 | 1 | 1 | . | .
CSc1ccc(C(O)c2ncc(-c3ccc(F)cc3)[nH]2)cc1 (centres undefined) | 1 | i | 3 | 2 | 0 | . | .
O=C(CN1C(=O)NC2(CCCCC2)C1=O)Nc1ccccc1Cl | 1 | i | 6 | -9 | 9 | i | 0
CCN(CC)S(=O)(=O)c1cc(OCC(N)=O)c(C)cc1Cl | 4 | i | 8 | -12 | 10 | i | 0
CCc1ccc(CN2CCC(n3nccc3NC(=O)c3cccc(F)c3)CC2)cc1 | -3 | + | 2 | -12 | 3 | i | 0
Cc1ccc2[nH]c(CCN(C)C)c(CN3CCOCC3)c2c1 | -2 | i | -12 | -3 | 5 | i | 0

Screening data: PubChem, several laboratories
